Values after ≈ are worked out from the molar mass of the structure shown. Where a SMILES comes first, the peptide text is derived from it. [ ]: non-standard residue; d: D form. Orn = NCCC[C@H](N)C(=O)O Bounds are passed on as bounds.

The MIC is the lowest concentration found to suppress growth. A higher MIC goes with weaker potency.

Data set [1] in a line: Cytotoxicity against human RBC assessed induction of hemolysis at […] after 30 mins microtiter plate reader analysis. In kind it is cell-based. The conditions noted are these: erythrocyte, 0.5 h.
In another data set the test system is Priestia megaterium. The data set can be described thus: Antibacterial activity against Bacillus megaterium ATCC 19213 after overnight incubation by medium dilution method. The format is functional. Put shortly: (§1)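 MIC by medium dilution with an inoculum of 10⁶ organisms per ml. Value is the minimum inhibitory concentration.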
Another data set relates to Staphylococcus aureus. The data set can be described thus: Antibacterial activity against Staphylococcus aureus NBRC 12732 after overnight incubation by medium dilution method. The format is functional. The method in brief:
as §1

Another data set concerns Escherichia coli. The data set can be described thus: Antibacterial activity against Escherichia coli NBRC l2734 after overnight incubation by medium dilution method. The format is functional. The method in brief:
as §1

Data set [2] concerns Staphylococcus epidermidis. The data set can be described thus: Antibacterial activity against Staphylococcus epidermidis NBRC 12993 after overnight incubation by medium dilution method. In kind it is functional. Put shortly:
as §1

The next data set has as its system Bacillus subtilis. The data set can be described thus: Antibacterial activity against Bacillus subtilis NBRC 3513 after overnight incubation by medium dilution method. The format is functional. The method in brief: as §1
Another data set concerns Pseudomonas aeruginosa. Nature of the data set: Antibacterial activity against Pseudomonas aeruginosa NBRC 3080 after overnight incubation by medium dilution method. The format is functional. The method in brief:
as §1

In the case of `CC(C)C[C@@H]1NC(=O)[C@H](CCCN)NC(=O)[C@H](C)NC(=O)[C@@H](Cc2ccc(O)cc2)NC(=O)[C@@H]2CCCN2C(=O)[C@@H](Cc2ccccc2)NC(=O)[C@H](CC(C)C)NC(=O)[C@H](CCCN)NC(=O)[C@H](C)NC(=O)[C@@H](Cc2ccc(O)cc2)NC(=O)[C@@H]2CCCN2C(=O)[C@@H](Cc2ccccc2)NC1=O`, the Activity entry in data set [1] is listed as “Non-toxic”. Further, the minimal inhibitory concentration (MIC) is 12.5 µg/mL (≈ 8.85 µM) with Priestia megaterium; 6.25 µg/mL (≈ 4.43 µM) against Staphylococcus aureus; more than 100 µg/mL against Escherichia coli; 25 µg/mL (≈ 17.7 µM) in data set [2]; 12.5 µg/mL (≈ 8.85 µM) in the data set on Bacillus subtilis; more than 100 µg/mL in the data set with Pseudomonas aeruginosa.

With `CC(C)C[C@@H]1NC(=O)[C@H](C)NC(=O)[C@H](C(C)C)NC(=O)[C@@H](Cc2ccc(O)cc2)NC(=O)[C@@H]2CCCN2C(=O)[C@@H](Cc2ccccc2)NC(=O)[C@H](CC(C)C)NC(=O)[C@H](C)NC(=O)[C@H](C(C)C)NC(=O)[C@@H](Cc2ccc(O)cc2)NC(=O)[C@@H]2CCCN2C(=O)[C@@H](Cc2ccccc2)NC1=O`, in data set [1], the Activity result was “Non-toxic”. Besides, the minimal inhibitory concentration (MIC) (in the data set on Priestia megaterium; in the data set with Staphylococcus aureus; with Escherichia coli; in data set [2]; against Bacillus subtilis; with Pseudomonas aeruginosa) was more than 50 µg/mL each time.

For the compound `CC(C)[C@@H]1NC(=O)[C@@H](Cc2ccc(O)cc2)NC(=O)[C@@H]2CCCN2C(=O)[C@@H](Cc2ccccc2)NC(=O)[C@H](C)NC(=O)[C@H](CCCN)NC(=O)[C@H](C(C)C)NC(=O)[C@@H](Cc2ccc(O)cc2)NC(=O)[C@@H]2CCCN2C(=O)[C@@H](Cc2ccccc2)NC(=O)[C@H](C)NC(=O)[C@H](CCCN)NC1=O`, the Activity result in data set [1] is given as “Non-toxic”. Besides, the MIC in the data set on Priestia megaterium was 100 µg/mL (≈ 72.3 µM); against Staphylococcus aureus, 100 µg/mL (≈ 72.3 µM); with Escherichia coli, more than 100 µg/mL; in data set [2], more than 100 µg/mL; with Bacillus subtilis, 100 µg/mL (≈ 72.3 µM); in the data set with Pseudomonas aeruginosa it was more than 100 µg/mL.

Turning to `CC(C)C[C@@H]1NC(=O)[C@H](CCCN)NC(=O)[C@H](C(C)C)NC(=O)[C@@H](Cc2ccc(O)cc2)NC(=O)[C@@H]2CCCN2C(=O)[C@@H](C)NC(=O)[C@H](CC(C)C)NC(=O)[C@H](CCCN)NC(=O)[C@H](C(C)C)NC(=O)[C@@H](Cc2ccc(O)cc2)NC(=O)[C@@H]2CCCN2C(=O)[C@@H](C)NC1=O`, the Activity result in data set [1] was “Non-toxic”. Moreover, the MIC (with Priestia megaterium; against Staphylococcus aureus; against Escherichia coli; in data set [2]; against Bacillus subtilis; in the data set with Pseudomonas aeruginosa) was more than 100 µg/mL in each case.

Turning to `CC(C)C[C@@H]1NC(=O)[C@H](CCCN)NC(=O)[C@H](C(C)C)NC(=O)[C@@H](Cc2ccc(O)cc2)NC(=O)[C@H](C)NC(=O)[C@@H](Cc2ccccc2)NC(=O)[C@H](CC(C)C)NC(=O)[C@H](CCCN)NC(=O)[C@H](C(C)C)NC(=O)[C@@H](Cc2ccc(O)cc2)NC(=O)[C@H](C)NC(=O)[C@@H](Cc2ccccc2)NC1=O`, the Activity result in data set [1] is “Non-toxic”. Besides, the MIC in the data set with Priestia megaterium was 25 µg/mL (≈ 17.7 µM); in the data set with Staphylococcus aureus, 12.5 µg/mL (≈ 8.83 µM); with Escherichia coli it was more than 100 µg/mL; in data set [2] it was 50 µg/mL (≈ 35.3 µM); against Bacillus subtilis, 12.5 µg/mL (≈ 8.83 µM); against Pseudomonas aeruginosa, more than 100 µg/mL.

Consider `CC(C)C[C@@H]1NC(=O)[C@H](CCCN)NC(=O)[C@H](CCCCN)NC(=O)[C@@H](Cc2ccc(O)cc2)NC(=O)[C@@H]2CCCN2C(=O)[C@@H](Cc2ccccc2)NC(=O)[C@H](CC(C)C)NC(=O)[C@H](CCCN)NC(=O)[C@H](CCCCN)NC(=O)[C@@H](Cc2ccc(O)cc2)NC(=O)[C@@H]2CCCN2C(=O)[C@@H](Cc2ccccc2)NC1=O`, for which the Activity result in data set [1] is reported as “Non-toxic”. Also, the MIC (with Priestia megaterium; in the data set on Staphylococcus aureus; in the data set with Escherichia coli; in data set [2]; in the data set with Bacillus subtilis; with Pseudomonas aeruginosa) was more than 100 µg/mL each time.

Take `CC(C)C[C@@H]1NC(=O)[C@H](CCCN)NC(=O)[C@H](C(C)C)NC(=O)[C@@H](Cc2ccc(O)cc2)NC(=O)[C@H](CO)NC(=O)[C@@H](Cc2ccccc2)NC(=O)[C@H](CC(C)C)NC(=O)[C@H](CCCN)NC(=O)[C@H](C(C)C)NC(=O)[C@@H](Cc2ccc(O)cc2)NC(=O)[C@H](CO)NC(=O)[C@@H](Cc2ccccc2)NC1=O`: in data set [1], the Activity entry is given as “Non-toxic”. Besides, the MIC against Priestia megaterium is 50 µg/mL (≈ 34.5 µM); with Staphylococcus aureus it was 12.5 µg/mL (≈ 8.63 µM); against Escherichia coli, more than 100 µg/mL; in data set [2] it was 50 µg/mL (≈ 34.5 µM); with Bacillus subtilis, 25 µg/mL (≈ 17.3 µM); with Pseudomonas aeruginosa, more than 100 µg/mL.

Consider `CC(C)C[C@@H]1NC(=O)[C@H](CCCN)NC(=O)[C@H](C(C)C)NC(=O)[C@@H](Cc2ccc(O)cc2)NC(=O)[C@H](CCCCN)NC(=O)[C@@H](Cc2ccccc2)NC(=O)[C@H](CC(C)C)NC(=O)[C@H](CCCN)NC(=O)[C@H](C(C)C)NC(=O)[C@@H](Cc2ccc(O)cc2)NC(=O)[C@H](CCCCN)NC(=O)[C@@H](Cc2ccccc2)NC1=O`, for which the Activity result in data set [1] was “Non-toxic”. The MIC in the data set with Priestia megaterium was 6.25 µg/mL (≈ 4.09 µM); in the data set on Staphylococcus aureus it was 6.25 µg/mL (≈ 4.09 µM); against Escherichia coli it was 25 µg/mL (≈ 16.3 µM); in data set [2] it was 6.25 µg/mL (≈ 4.09 µM); in the data set on Bacillus subtilis it was 6.25 µg/mL (≈ 4.09 µM); against Pseudomonas aeruginosa it was 100 µg/mL (≈ 65.4 µM).

Consider `CC(C)C[C@@H]1NC(=O)[C@H](CCCN)NC(=O)[C@H](C(C)C)NC(=O)[C@@H](Cc2ccc(O)cc2)NC(=O)[C@H](CCCNC(=N)N)NC(=O)[C@@H](Cc2ccccc2)NC(=O)[C@H](CC(C)C)NC(=O)[C@H](CCCN)NC(=O)[C@H](C(C)C)NC(=O)[C@@H](Cc2ccc(O)cc2)NC(=O)[C@H](CCCNC(=N)N)NC(=O)[C@@H](Cc2ccccc2)NC1=O`, for which, in data set [1], the Activity entry is “Non-toxic”. Also, the minimum inhibitory concentration (MIC) against Priestia megaterium was 6.25 µg/mL (≈ 3.94 µM); with Staphylococcus aureus, 6.25 µg/mL (≈ 3.94 µM); in the data set with Escherichia coli, 12.5 µg/mL (≈ 7.88 µM); in data set [2], 6.25 µg/mL (≈ 3.94 µM); against Bacillus subtilis, 6.25 µg/mL (≈ 3.94 µM); against Pseudomonas aeruginosa, 50 µg/mL (≈ 31.5 µM).

Turning to `CC(C)C[C@@H]1NC(=O)[C@H](CCCN)NC(=O)[C@H](C(C)C)NC(=O)[C@@H](C)NC(=O)[C@@H]2CCCN2C(=O)[C@@H](Cc2ccccc2)NC(=O)[C@H](CC(C)C)NC(=O)[C@H](CCCN)NC(=O)[C@H](C(C)C)NC(=O)[C@@H](C)NC(=O)[C@@H]2CCCN2C(=O)[C@@H](Cc2ccccc2)NC1=O` (cyclo(L[dF]P[dA]V[Orn]L[dF]P[dA]V[Orn])), in data set [1], the Activity result is given as “Non-toxic”. The minimum inhibitory concentration (MIC) is 12.5 µg/mL (≈ 9.74 µM) against Priestia megaterium; 12.5 µg/mL (≈ 9.74 µM) against Staphylococcus aureus; more than 100 µg/mL with Escherichia coli; 25 µg/mL (≈ 19.5 µM) in data set [2]; 12.5 µg/mL (≈ 9.74 µM) with Bacillus subtilis; more than 100 µg/mL against Pseudomonas aeruginosa.

For the compound `CC(C)C[C@@H]1NC(=O)[C@H](CCCN)NC(=O)[C@H](C(C)C)NC(=O)[C@@H](Cc2ccc(O)cc2)NC(=O)[C@@H]2CCCN2C(=O)[C@@H](Cc2ccccc2)NC(=O)[C@H](CC(C)C)NC(=O)[C@H](CCCN)NC(=O)[C@H](C(C)C)NC(=O)[C@@H](Cc2ccc(O)cc2)NC(=O)[C@@H]2CCCN2C(=O)[C@@H](Cc2ccccc2)NC1=O` [GRATISIN], the Activity entry in data set [1] is on record as “Toxic”. Also, the MIC came to 6.25 µg/mL (≈ 4.26 µM) in the data set with Priestia megaterium; 6.25 µg/mL (≈ 4.26 µM) against Staphylococcus aureus; 100 µg/mL (≈ 68.1 µM) with Escherichia coli; 12.5 µg/mL (≈ 8.52 µM) in data set [2]; 6.25 µg/mL (≈ 4.26 µM) with Bacillus subtilis; 100 µg/mL (≈ 68.1 µM) against Pseudomonas aeruginosa.

The values are drawn from ChEMBL document CHEMBL1641423, “Novel gratisin derivatives with high antimicrobial activity and low hemolytic activity” (Bioorg Med Chem Lett, 2011).
